# Reference: paper PMC8177101 (Chemical research in toxicology, 2020)
# Assays:
# [1] = CellTiter Glo cytotoxicity; format: cell-based; settings: human
# In short: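 Human HapMap lymphoblastoid lines grown in RPMI 1640 with 15% heat-inactivated FBS at 37 °C, 5% CO2, low passage (<10). Preliminary cytotoxicity dose-response to the test compound (a diepoxide) read by CellTiter Glo as cellular ATP level; IC50 taken from the dose-response curves.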
# [2] = system: HapMap lymphoblastoid cell lines; assay: Apoptosis, Annexin V / PI flow cytometry; format: cell-based, human; settings: 0, 5 or 10 μM DEB, 24 h, 18 cell lines; Anova p < 0.001
# [3] = system: HapMap lymphoblastoid cell lines; assay: Micronuclei; format: cell-based, human; settings: then 96 h in fresh media, averaged over all cell lines
# In short: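 Ten GSTT1-negative and 8 GSTT1-positive lymphoblastoid lines were grown in RPMI 1640 with 15% heat-inactivated FBS at 37 °C, 5% CO2, passage <10. Cells were seeded at 0.5 million per 4 ml and rested 24 h. They were exposed to 0, 5 or 10 μM test compound for 6 h in triplicate, pelleted, then held 96 h in fresh medium. Micronuclei were scored with the Litron kit by flow cytometry.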
# [4] = ref [10], [11]; cited from earlier work
smiles,measurement,setting,value
"C1OC1C1CO1 (centres unmarked) [DEB, 1,2,3,4-diepoxybutane]",IC50,[1],2 to 6 µM
same,percentage of Annexin V-labeled cells,[2],increase in the percentage of Annexin V-labeled cells
same,fold increase of mean percent of MN positive cells,[3]; 5 μM DEB 6 h,1.8 fold
same,fold increase of mean percent of MN positive cells,[3]; 10 μM DEB 6 h,2.4 fold
same,mutagenic potency as compared to BD-derived monoepoxides,[4],up to 200 fold
